Values after ≈ are worked out from the molar mass of the structure shown. Active and inactive are the calls of the source.
Key:
[1] = test system: Mycobacterium tuberculosis; assay: Antimicrobial activity against Mycobacterium tuberculosis H37Rv in GASTD medium after 10 days by spectrophotometric analysis; assay type: functional, organism-based; conditions: 240 h
How it was run: (§1)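 Virulent H37Rv, twofold microdilution in iron-limiting GASTD or GASTD plus 100 μM FeCl3, started at OD600 0.001 from deferrated stocks. Compounds were added in DMSO (0.5% final) up to 500 μM or the solubility limit. Cultures sat stationary for 10 days at 37 °C, read at OD600. IC50 from sigmoidal fits to triplicates; MIC90 is the lowest concentration giving ≥90% inhibition versus DMSO controls. Ratios are +Fe/GASTD.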

[2] = test system: Mycobacterium tuberculosis; assay: Antimicrobial activity against Mycobacterium tuberculosis H37Rv in GASTD medium supplemented with 100 uM FeCl3 after 10 days by spectrophotometric analysis; assay type: functional, organism-based; conditions: 240 h; how it was run: as §1
Yersinia pestis [3] = assay: Antimicrobial activity against Yersinia pestis KIM6-2082.1+ in PMHD medium supplemented with 100 uM FeCl3 after 26 hrs by spectrophotometric analysis; assay type: functional, organism-based
Yersinia pestis [4] = assay: Antimicrobial activity against Yersinia pestis KIM6-2082.1+ in PMHD medium after 26 hrs by spectrophotometric analysis; assay type: functional, organism-based
HeLa [5] = assay: Cytotoxicity against human HeLa cells at 0.2 uM after 24 hrs by ATPLite assay; assay type: cell-based
How it was run: (§2)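 HeLa cells in 96-well format, read with an ATPLite reagent-based viability assay. Cell–compound contact lasted 4 hr or 24 hr, and viability was expressed relative to untreated controls.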

Yersinia pestis [6] = assay: Ratio of MIC90 for Yersinia pestis KIM6-2082.1+ in PMHD medium supplemented with 100 uM FeCl3 to IC50 for Yersinia pestis KIM6-2082.1+ in Fe-deficient PMHD medium; assay type: functional
Yersinia pestis [7] = assay: Bacteriostatic activity against Yersinia pestis KIM6-2082.1+ in PMHD medium at 2 times MIC after 3 days by colony counting; assay type: functional, organism-based
Yersinia pestis [8] = assay: Ratio of IC50 for Yersinia pestis KIM6-2082.1+ in PMHD medium supplemented with 100 uM FeCl3 to IC50 for Yersinia pestis KIM6-2082.1+ in Fe-deficient PMHD medium; assay type: functional
[9] = test system: Mycobacterium tuberculosis; assay: Ratio of MIC90 for Mycobacterium tuberculosis H37Rv in GASTD medium supplemented with 100 uM FeCl3 to MIC90 for Mycobacterium tuberculosis H37Rv in Fe-deficient GASTD medium; assay type: functional; how it was run: as §1
HeLa [10] = assay: Cytotoxicity against human HeLa cells at 7 uM after 24 hrs by ATPLite assay; assay type: cell-based; how it was run: as §2
Yersinia pestis [11] = assay: Bactericidal activity against Yersinia pestis KIM6-2082.1+ in PMHD medium at 2 times MIC after 3 days by colony counting; assay type: functional, organism-based
[12] = test system: Mycobacterium tuberculosis; assay: Bactericidal activity against Mycobacterium tuberculosis H37Rv in GASTD medium at 2 times MIC after 30 days by colony counting; assay type: functional, organism-based
How it was run: (§3)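 Duplicate GASTD cultures were treated and incubated as in the growth assay (37 °C, 10 days), then serial 10-fold dilutions were plated on Middlebrook 7H11. Colonies were counted after 30 days at 37 °C and reported as CFU/mL. Bactericidal was defined as >99% killing relative to inoculum.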

HeLa [13] = assay: Cytotoxicity against human HeLa cells at 10 uM after 24 hrs by ATPLite assay; assay type: cell-based; how it was run: as §2
[14] = test system: Mycobacterium tuberculosis; assay: Ratio of IC50 for Mycobacterium tuberculosis H37Rv in GASTD medium supplemented with 100 uM FeCl3 to IC50 for Mycobacterium tuberculosis H37Rv in Fe-deficient GASTD medium; assay type: functional; how it was run: as §1
Yersinia pestis [15] = assay: Bacteriostatic activity against Yersinia pestis KIM6-2082.1+ in PMHD medium at MIC after 3 days by colony counting; assay type: functional, organism-based
[16] = test system: Mycobacterium tuberculosis; assay: Bactericidal activity against Mycobacterium tuberculosis H37Rv in GASTD medium at 4 times MIC after 30 days by colony counting; assay type: functional, organism-based; how it was run: as §3
HeLa [17] = assay: Cytotoxicity against human HeLa cells at 125 uM after 4 hrs by ATPLite assay; assay type: cell-based; how it was run: as §2
HeLa [18] = assay: Cytotoxicity against human HeLa cells at 21 uM after 24 hrs by ATPLite assay; assay type: cell-based; how it was run: as §2
HeLa [19] = assay: Cytotoxicity against human HeLa cells at 16 uM after 24 hrs by ATPLite assay; assay type: cell-based; how it was run: as §2
HeLa [20] = assay: Cytotoxicity against human HeLa cells at 125 uM after 24 hrs by ATPLite assay relative to control; assay type: cell-based; how it was run: as §2
[21] = test system: Mycobacterium tuberculosis; assay: Bactericidal activity against Mycobacterium tuberculosis H37Rv in GASTD medium at MIC after 30 days by colony counting; assay type: functional, organism-based; how it was run: as §3
Yersinia pestis [22] = assay: Bactericidal activity against Yersinia pestis KIM6-2082.1+ in PMHD medium at MIC after 3 days by colony counting; assay type: functional, organism-based

Structure (SMILES) | IC50 [1] | MIC90 [1] | IC50 [2] | MIC90 [2] | IC50 (Yersinia pestis [3]) | MIC90 (Yersinia pestis [3]) | IC50 (Yersinia pestis [4]) | MIC90 (Yersinia pestis [4]) | Ratio (Yersinia pestis [6]) | Ratio IC50 (Yersinia pestis [8]) | Ratio [9] | Activity (Yersinia pestis [11]) | Activity [12] | Ratio IC50 [14] | also measured
O=C(NO)N1CCN(C(=S)N/N=C/c2ccccc2O)CC1 | 20 µM | > 31 µM | > 8 µM | > 8 µM | > 4 µM | > 4 µM | 0.04 µM | 0.2 µM (≈ 0.0647 µg/mL) | >20 | >100 | – | – | – | – | Activity (HeLa [5]): Non-toxic; Activity (Yersinia pestis [7]): Active
CSC(=S)N/N=C(\C)c1ccccc1O | 4 µM | 10 µM (≈ 2.4 µg/mL) | 4 µM | 9 µM (≈ 2.16 µg/mL) | 156 µM | 233 µM (≈ 56 µg/mL) | 61 µM | 116 µM (≈ 27.9 µg/mL) | 2 | >3 | 1 | Active | Active | 1 | Activity (HeLa [10]): Non-toxic; Activity (HeLa [13]): Non-toxic
CSC(=S)N/N=C/c1ccc(O)cc1 | 31 µM | 59 µM (≈ 13.4 µg/mL) | 33 µM | 59 µM (≈ 13.4 µg/mL) | > 233 µM | > 233 µM | 137 µM | 388 µM (≈ 87.8 µg/mL) | – | >2 | 1 | – | Active | 1 | Activity (Yersinia pestis [15]): Active
CSC(=S)N/N=C/c1ccccc1O | 3 µM | 7 µM (≈ 1.58 µg/mL) | 2 µM | 6 µM (≈ 1.36 µg/mL) | > 59 µM | > 59 µM | 4 µM | 15 µM (≈ 3.39 µg/mL) | >4 | >15 | 1 | – | – | 1 | Activity (HeLa [10]): Non-toxic; Activity (Yersinia pestis [7]): Active; Activity [16]: Active; Activity (HeLa [13]): Non-toxic
N=C(NO)N1N=C(c2ccccc2O)C[C@H]1c1ccc(O)cc1 | 47 µM | 125 µM (≈ 39 µg/mL) | 22 µM | 31 µM (≈ 9.68 µg/mL) | > 63 µM | > 63 µM | 5 µM | 21 µM (≈ 6.56 µg/mL) | >3 | >13 | 0.2 | Active | Active | 0.5 | Activity (HeLa [17]): Non-toxic; Activity (HeLa [18]): Non-toxic; Activity (HeLa [19]): Non-toxic; Activity (HeLa [20]): 70%
Oc1ccc([C@@H]2CC(c3ccccc3O)=NN2)cc1 | 46 µM | 125 µM (≈ 31.8 µg/mL) | 37 µM | 125 µM (≈ 31.8 µg/mL) | > 31 µM | > 31 µM | 20 µM | > 31 µM | – | >2 | 1 | – | – | 1 | Activity [21]: Active
O=C(NO)N1N=C(c2ccccc2O)C[C@H]1c1ccc(O)cc1 | 42 µM | 125 µM (≈ 39.2 µg/mL) | 40 µM | > 31 µM | > 31 µM | > 31 µM | 13 µM | > 31 µM | – | >2 | – | – | – | 1 | Activity [21]: Active
Cc1ccccc1[C@@H]1CC(c2ccccc2O)=NN1C(N)=S | 7 µM | 16 µM (≈ 4.98 µg/mL) | 7 µM | 16 µM (≈ 4.98 µg/mL) | > 31 µM | > 31 µM | > 62 µM | > 63 µM | – | – | 1 | – | Active | 1 | Activity (HeLa [19]): 24%
CN[C@@H]1[C@H](O[C@H]2[C@H](O[C@H]3[C@H](O)[C@@H](O)[C@H](N=C(N)N)[C@@H](O)[C@@H]3N=C(N)N)O[C@@H](C)[C@]2(O)C=O)O[C@@H](CO)[C@H](O)[C@H]1O [STREPTOMYCIN] | – | – | – | – | 1 µM | 2 µM (≈ 1.16 µg/mL) | 1 µM | 1 µM (≈ 0.582 µg/mL) | 2 | 1 | – | Active | – | – | –
Oc1ccccc1C1=NN[C@H](c2ccccc2O)C1 | 25 µM | 66 µM (≈ 16.8 µg/mL) | 18 µM | 59 µM (≈ 15 µg/mL) | > 8 µM | > 8 µM | 9 µM | 31 µM (≈ 7.88 µg/mL) | – | – | 1 | – | Active | 1 | Activity (Yersinia pestis [22]): Active
N/C(=N\O)N/N=C/c1ccccc1O | 11 µM | 222 µM (≈ 43.1 µg/mL) | 15 µM | 26 µM (≈ 5.05 µg/mL) | 305 µM | > 500 µM | 70 µM | 250 µM (≈ 48.5 µg/mL) | >2 | 4 | 1 | Active | Active | 1 | –
N=C(N)N1N=C(c2ccccc2O)C[C@H]1c1ccccc1O | 44 µM | 66 µM (≈ 19.6 µg/mL) | 23 µM | 66 µM (≈ 19.6 µg/mL) | > 63 µM | > 63 µM | 7 µM | 42 µM (≈ 12.4 µg/mL) | >1 | >9 | 1 | – | Active | 1 | Activity (Yersinia pestis [22]): Active
N=C(NO)N1N=C(c2ccccc2O)C[C@H]1c1ccccc1O | 37 µM | 125 µM (≈ 39 µg/mL) | 32 µM | > 125 µM | > 16 µM | > 16 µM | 4 µM | 16 µM (≈ 5 µg/mL) | >1 | >4 | >1 | Active | Active | 1 | Activity (HeLa [18]): Non-toxic; Activity (HeLa [19]): Non-toxic

Reference: ChEMBL document CHEMBL1914393, “Chemical scaffolds with structural similarities to siderophores of nonribosomal peptide-polyketide origin as novel antimicrobials against Mycobacterium tuberculosis and Yersinia pestis” (Bioorg Med Chem Lett, 2011)
